Laboratory results reported in ChEMBL document CHEMBL1141198, “Design and synthesis of tri-ring P3 benzamide-containing aminonitriles as potent, selective, orally effective inhibitors of cathepsin K” (J Med Chem, 2005).

How the values were obtained:
[1] = tested on: Rattus norvegicus; experiment: Mean residence time in rat administered with 0.5 mg/kg, iv; type: functional, organism-based; parameters: dose 0.5 mg/kg
Procedure, shortened: (§1)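 Rats, three per study, cassette iv dosing of up to four compounds. Formulation DMSO (<20%), PEG 400 (<20%) and water at 0.5 mg/mL per compound, given at 1 mL/kg for 0.5 mg/kg per compound.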

[2] = Maximum concentration in rat administered with 0.5 mg/kg, iv; type: ADME, organism-based; parameters: dose 0.5 mg/kg, route intravenous; conditions: in vivo
[3] = Volume of distribution in rat administered with 0.5 mg/kg, iv; type: ADME, organism-based; parameters: dose 0.5 mg/kg, route intravenous; conditions: in vivo, read-out: Vss; procedure, shortened: as §1
[4] = tested on: Rattus norvegicus; experiment: Terminal half-life in rat administered with 0.5 mg/kg, iv; type: functional, organism-based; parameters: dose 0.5 mg/kg; procedure, shortened: as §1
[5] = target: Cathepsin B (Homo sapiens, UniProt P07858); experiment: Inhibitory constant against human cathepsin B using Boc-Leu-Lys-Arg-AMC substrate
[6] = tested on: Osteoclast; experiment: In vitro bone resorption in isolated rabbit osteoclasts; type: functional, cell-based; conditions: Oryctolagus cuniculus
Procedure, shortened: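 Bovine bone degraded by isolated rabbit osteoclasts; collagen degradation read by ELISA. 8-point dose–response curves; IC50 derived.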

[7] = Plasma clearance in rat administered with 0.5 mg/kg, iv; type: ADME, organism-based; parameters: dose 0.5 mg/kg, route intravenous; procedure, shortened: as §1
[8] = target: Cathepsin S (Homo sapiens, UniProt P25774); experiment: Inhibitory constant against human cathepsin S using Z-Val-Val-Arg-AMC substrate
Procedure, shortened: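 Recombinant human cathepsin S at 500 pM in 50 mM MES pH 6.5, 2.5 mM β-mercaptoethanol, 2.5 mM EDTA, 100 mM NaCl, 0.001% BSA, 10% DMSO. 30 min enzyme–inhibitor preincubation at 21–24 °C, 8 inhibitor concentrations. Started with 60 μM Z-Val-Val-Arg-AMC; initial rates by AMC fluorescence (ex 355/em 460). Ki(app) by Morrison tight-binding fit.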

[9] = target: Procathepsin L (Homo sapiens, UniProt P07711); experiment: Inhibitory constant against human cathepsin L using Z-Phe-Arg-AMC substrate
Procedure, shortened: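 Recombinant human cathepsin L at 500 pM in 50 mM MES pH 5.5, 2.5 mM DTT, 2.5 mM EDTA, 10% DMSO. Enzyme preincubated with inhibitor (8 concentrations) 30 min at 21–24 °C. Reaction started with 10 μM Z-Phe-Arg-AMC; AMC fluorescence (ex 355/em 460 nm) over first ~5 min. Ki(app) fitted with Morrison tight-binding model.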

[10] = target: Cathepsin K (Homo sapiens) (UniProt P43235); experiment: Inhibitory constant against human cathepsin K using Z-Phe-Arg-AMC substrate

Cathepsin S, sequence (P25774 whole entry): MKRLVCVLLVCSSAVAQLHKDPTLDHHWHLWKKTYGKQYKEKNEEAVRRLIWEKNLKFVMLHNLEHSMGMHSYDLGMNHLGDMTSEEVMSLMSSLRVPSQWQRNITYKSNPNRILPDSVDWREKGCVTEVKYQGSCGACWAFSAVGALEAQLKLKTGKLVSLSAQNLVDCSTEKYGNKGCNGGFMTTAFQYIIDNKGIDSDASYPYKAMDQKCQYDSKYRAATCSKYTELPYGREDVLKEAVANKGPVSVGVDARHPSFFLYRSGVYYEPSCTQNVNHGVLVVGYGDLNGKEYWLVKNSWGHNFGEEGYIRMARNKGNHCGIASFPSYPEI
Procathepsin L, sequence (P07711 whole entry): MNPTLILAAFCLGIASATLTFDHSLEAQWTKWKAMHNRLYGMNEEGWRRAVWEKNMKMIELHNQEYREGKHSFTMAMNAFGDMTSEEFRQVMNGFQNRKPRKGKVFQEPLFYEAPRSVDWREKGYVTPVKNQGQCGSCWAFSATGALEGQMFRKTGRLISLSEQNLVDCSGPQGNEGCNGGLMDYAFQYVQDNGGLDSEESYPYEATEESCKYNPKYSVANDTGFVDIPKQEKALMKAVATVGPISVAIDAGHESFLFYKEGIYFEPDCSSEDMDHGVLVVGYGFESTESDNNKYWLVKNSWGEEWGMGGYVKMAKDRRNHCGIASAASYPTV

Row | SMILES | MRT [1] | Cmax [2] | Vd [3] | T1/2 [4] | Ki ([5]; read-out: Ki app) | IC50 [6] | clearance [7] | Ki ([8]; read-out: Ki app) | Ki ([9]; read-out: Ki app) | Ki ([10]; read-out: Ki app) | Ki ([5]; read-out: Ki) | Ki ([8]; read-out: Ki) | Ki ([9]; read-out: Ki) | Ki ([10]; read-out: Ki)
1 | N#CCNC(=O)C1(NC(=O)c2ccc(-c3ccc(OC4CCN(CCO)CC4)cc3)cc2)CCCCC1 | 1.83 h | 220 nM | 25.3 L/kg | 2.05 h | 640 nM | 59 nM | 231 mL/min/kg | 16000 nM | 9100 nM | < 0.25 nM |  |  |  | 
2 | N#CCNC(=O)C1(NC(=O)c2ccc(-c3ccc(C4(F)CCNCC4)cc3)cc2)CCCCC1 | 0.8 h | 660 nM | 1.76 L/kg | 0.783 h | 280 nM | 35 nM | 37 mL/min/kg | 7900 nM | 900 nM | < 0.25 nM |  |  |  | 
3 | N#CCNC(=O)C1(NC(=O)c2ccc(-c3ccc(S(=O)(=O)N4CCNCC4)cc3)cc2)CCCCC1 | 0.667 h | 1000 nM | 3.29 L/kg | 1.3 h | 380 nM | 20 nM | 82 mL/min/kg | 9100 nM | 430 nM | < 0.25 nM |  |  |  | 
4 | N#CCNC(=O)C1(NC(=O)c2ccc(-c3csc(N4CCN(C5CCOCC5)CC4)n3)cc2)CCCCC1 | 0.983 h | 490 nM |  | 1.07 h | 840 nM | 8 nM |  | 17000 nM | > 150000 nM | 0.47 nM |  |  |  | 
5 | CC(C)(C)NC1CCN(c2ccc(-c3ccc(C(=O)NC4(C(=O)NCC#N)CCCCC4)cc3)cc2)CC1 | 2.17 h | 360 nM | 10.7 L/kg | 1.93 h |  | 40 nM | 84 mL/min/kg |  |  |  | 76000 nM | 3900 nM | 1600 nM | < 0.25 nM
6 | N#CCNC(=O)C1(NC(=O)c2ccc(-c3csc(N4CC[C@@H](N)C4)n3)cc2)CCCCC1 | 0.893 h | 840 nM |  | 0.883 h | 3000 nM | 52 nM |  | 4500 nM | 7500 nM | 1.4 nM |  |  |  | 
7 | N#CCNC(=O)C1(NC(=O)c2ccc(-c3ccc(S(=O)(=O)N4CCN(CC(F)(F)F)CC4)cc3)cc2)CCCCC1 | 0.65 h | 1200 nM | 1.55 L/kg | 0.767 h | 56000 nM | 320 nM | 40 mL/min/kg | 5500 nM | 540 nM | 6.1 nM |  |  |  | 
8 | CN1CCC(c2nc(-c3ccc(C(=O)NC4(C(=O)NCC#N)CCCCC4)cc3)cs2)CC1 | 0.233 h | 1430 nM |  | 0.717 h | 1400 nM | 61 nM |  | 20000 nM | 15000 nM | 1.6 nM |  |  |  | 
9 | CN1CCN(N(C)c2nc(-c3ccc(C(=O)NC4(C(=O)NCC#N)CCCCC4)cc3)cs2)CC1 | 1.03 h | 470 nM |  | 1.53 h | 890 nM | 11 nM |  | 21000 nM | 8900 nM | 0.25 nM |  |  |  | 
10 | COCCN1CCC(Oc2ccc(-c3ccc(C(=O)NC4(C(=O)NCC#N)CCCCC4)cc3)cc2)CC1 | 1.95 h | 370 nM | 3.27 L/kg | 2.02 h | 540 nM | 21 nM | 43 mL/min/kg | 6200 nM | 1200 nM | < 0.25 nM |  |  |  | 
11 | N#CCNC(=O)C1(NC(=O)c2ccc(-c3csc(OC4CCNCC4)n3)cc2)CCCCC1 | 1.23 h | 1400 nM |  | 2.53 h | 740 nM | 43 nM |  | 68000 nM | 11000 nM | 0.57 nM |  |  |  | 
12 | CN1CCN(Cc2nc(-c3ccc(C(=O)NC4(C(=O)NCC#N)CCCCC4)cc3)cs2)CC1 | 1.25 h | 430 nM |  | 1.28 h | 1500 nM | 60 nM |  | 42000 nM | 19000 nM | 0.94 nM |  |  |  | 
13 | COCCN1CCN(c2nc(-c3ccc(C(=O)NC4(C(=O)NCC#N)CCCCC4)cc3)cs2)CC1 | 0.683 h | 1780 nM |  | 1.97 h | 1300 nM | 4 nM |  | 20000 nM | 6400 nM | 0.48 nM |  |  |  | 
14 | CN1CCC(Oc2ccc(-c3ccc(C(=O)NC4(C(=O)NCC#N)CCCCC4)cc3)cc2)CC1 | 1.9 h | 320 nM | 11.1 L/kg | 1.9 h | 530 nM | 20 nM | 97 mL/min/kg | 12000 nM | 5600 nM | < 0.25 nM |  |  |  | 
15 | CC(C)(C)N1CCN(c2ccc(-c3ccc(C(=O)NC4(C(=O)NCC#N)CCCCC4)cc3)cc2)CC1 | 2.87 h |  | 11.2 L/kg | 2.4 h | 510 nM | 13 nM | 67 mL/min/kg | 7900 nM | 11000 nM | < 0.25 nM |  |  |  | 
16 | CN1CCC(C)(c2nc(-c3ccc(C(=O)NC4(C(=O)NCC#N)CCCCC4)cc3)cs2)CC1 | 2.33 h | 440 nM |  | 2.28 h | 1100 nM | 46 nM |  | 30000 nM | 7600 nM | 0.95 nM |  |  |  | 
17 | CC(C)NC1CCN(c2nc(-c3ccc(C(=O)NC4(C(=O)NCC#N)CCCCC4)cc3)cs2)CC1 | 2.42 h | 660 nM |  | 2.55 h | 760 nM | 19 nM |  | 33000 nM | 12000 nM | 0.59 nM |  |  |  | 
